Measured values pooled from the literature.
Lines come from different studies, so protocols differ.
Sample: Caco-2

The Papp of `CNC(=O)c1ccccc1Nc1cc(Nc2ccc(N3CCOCC3)cc2OC)ncc1C(F)(F)F` is reported as 18 ×10⁻⁶ cm/s (20 µM; 2 h).
With `Cc1cc(C)c(CNC(=O)c2cc(Cl)c3c(c2C)O[C@@](C)([C@H]2CC[C@H](N(C)C)CC2)O3)c(=O)[nH]1` the Papp B→A was 20.7 ×10⁻⁶ cm/s (1 µM).
For `Cc1cc(-c2ccnc3[nH]cc(F)c23)cc(F)c1[C@@]1(O)[C@H](C)CN(C2CCS(=O)(=O)CC2)C[C@@H]1C`, the Papp was 14.8 ×10⁻⁶ cm/s (10 µM).
`C[C@@H]1O[C@@H](OC[C@H]2O[C@@H](Oc3c(-c4ccc(O)c(O)c4)oc4cc(O)cc(O)c4c3=O)[C@H](O)[C@@H](O)[C@@H]2O)[C@H](O)[C@H](O)[C@H]1O` gave a Papp A→B of 0.228 ×10⁻⁶ cm/s (50 µg/mL).
With `Cc1cc(-c2ccnc3[nH]cc(F)c23)cc(F)c1[C@@]1(O)[C@H](C)CN(C(=O)CN)C[C@@H]1C` the Papp was 5.2 ×10⁻⁶ cm/s (10 µM).
`O=C(Nc1ccc(OC(F)(F)F)cc1)N[C@H]1CC[C@H](Oc2ccc(C(=O)O)cc2)CC1` gave a Papp of 4.76 ×10⁻⁶ cm/s.
`O=C(CCc1ccc(O)cc1)c1c(O)cc(O)cc1O` gave a Papp B→A of 12.2 ×10⁻⁶ cm/s (100 µg/mL; 2 h).
With `O=c1cc(-c2ccc(O)cc2)oc2c([C@@H]3O[C@H](CO)[C@@H](O)[C@H](O)[C@H]3O)c(O)cc(O)c12` the Papp A→B was 0.322 ×10⁻⁶ cm/s (200 µg/mL).
`COc1ccc(-c2cc(=O)c3c(O)cc(O[C@@H]4O[C@H](CO[C@@H]5O[C@@H](C)[C@H](O)[C@@H](O)[C@H]5O)[C@@H](O)[C@H](O)[C@H]4O)cc3o2)cc1O` gave a Papp B→A of 35.1 ×10⁻⁶ cm/s (100 µg/mL; 2 h).
`O=C1CCC(N2Cc3cc(C4CCN(Cc5ccccc5)CC4)ccc3C2=O)C(=O)N1` (stereo not drawn) gave a Papp of 8.1 ×10⁻⁶ cm/s (10 µM; 2 h).
`COc1ccc(CCC(=O)c2c(O)cc(O[C@@H]3O[C@H](CO)[C@@H](O)[C@H](O)[C@H]3O[C@@H]3O[C@@H](C)[C@H](O)[C@@H](O)[C@H]3O)cc2O)cc1O` has a Papp B→A of 8.96 ×10⁻⁶ cm/s (100 µg/mL; 2 h).
`O=S1(=O)OC(c2ccc(O)cc2)(c2ccc(O)cc2)c2ccccc21` has a Papp of 0.54 ×10⁻⁶ cm/s.
